Test results as given in PubChem BioAssay.
Active and inactive are the calls of the source. Unless noted, no stated cut-off is given here; in the data, active means inhibition above about 30%; inactive means the rest.

Tests used:
[1] = reduced viability of SK-BR-3 breast cancer cells – cell-based, 24 h, human, pilot screen (AID 572;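 active means viability at or below 10% of carrier control in both of two separate runs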;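 further: compound exposure lasted between 18 and 24 h rather than exactly 24 h; 100% = carrier-treated control wells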); details: SK-BR-3 viability, CellTiter-Glo luminescence, at 10 µM, stronger effect = lower value
[2] = HUVEC growth inhibition – cell-based, human, primary screen (AID 575;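 active means viability at or below 30% in both replicate assays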;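 further: 100% = median of untreated cell wells with 0.1% DMSO on each plate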); details: HUVEC proliferation, CellTiter-Glo luminescence, 72 h; at 10 µM; stronger effect = lower value
Outline: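 System: primary human umbilical vein endothelial cells; Quantity: 1250 endothelial cells in each well; Buffer or medium: supplemented EBM, 2% fetal bovine serum; Doses: one dose, 10 µM final, 0.1% DMSO; Incubation: 72 h compound incubation; Technique: ATP-based CellTiter-Glo luminescent read; Evaluation: percent of median DMSO-control luminescence; Controls: vehicle and MePR control wells.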

[3] = H69AR cell proliferation blockers – human, duplicate replicates, primary screen (AID 580;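 active means viability at or under a set limit in both replicates, limit being median viability minus 3 SD, cut at about 48% in these data, passing the limit was not always enough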;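 further: 100% = mean luminescence of untreated wells and 0% = no signal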); details: H69AR lung tumor cells viability, ATP luminescence, 72 h; at 10 µM; stronger effect = lower value
[4] = MRP1 drug-resistance reversers in H69AR cells – cell-based, doxorubicin co-treatment, pilot screen (AID 601;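 active means viability loss from added drug above about 55%, and viability with drug at most 40%, in both replicates, limit read from the data, passing the limit was not always enough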); details: CellTiter-Glo, 72 h, at 10 µM; for differential viability (reversal): stronger effect = higher value
[5] = yeast transport mutant growth inhibition pilot in 384-well plates, post-Golgi transport modulator project (AID 636; in the data active means inhibition above about 31%); details: absorbance 615 nm, about 18 h, stronger effect = higher value
[6] = growth suppression of yeast trafficking mutant, preliminary HTS, modulators of trafficking downstream of Golgi apparatus project, 1536-format plate, OD 615 nm (AID 637); details: yeast transport mutant growth, absorbance 615 nm, 18 h; stronger effect = higher value
[7] = H69AR cells + 2 uM doxorubicin, measured here: viability with 2 uM doxorubicin, stronger effect = lower value
[8] = H69AR cells, compound alone cytotoxicity

Structure (SMILES) | viability [1] | viability [2] | viability [3] | differential viability (reversal) ([4]; H69AR cells + 2 uM doxorubicin) | viability [4, 7] [%] | viability [4, 8] [%] | inhibition [5] | inhibition [6]
Clc1cccc(-c2nnc3sc(-c4ccccc4)nn23)c1 | 86% (inactive) | 124% (inactive) | 89.5% (inactive) | -3.02% (inactive) | 92.6 | 89.5 | -0.27% (inactive) | -4% (inactive)
CNC(=O)c1ccc2nc(NC(C)=O)sc2c1 | 110% (inactive) | 102% (inactive) | 99.9% (inactive) | 9.57% (inactive) | 90.4 | 99.9 | -7.2% (inactive) | -0.36% (inactive)
COc1ccc(-c2ccc(-c3noc(-c4ccccc4)n3)c(OC)n2)cc1 | 103% (inactive) | 68.3% (inactive) | 88% (inactive) | 3.25% (inactive) | 84.7 | 88 | -8.51% (inactive) | -10.2% (inactive)
O=C(c1csc2ccccc12)n1cccn1 | 117% (inactive) | 89.7% (inactive) | 93% (inactive) | 6.73% (inactive) | 86.3 | 93 | -12.3% (inactive) | -1.29% (inactive)
CC1CN(S(=O)(=O)c2ccc(Cl)c(C(F)(F)F)c2)CC(C)O1 (stereo unspecified) | 68% (inactive) | 111% (inactive) | 100% (inactive) | 8.69% (inactive) | 91.8 | 100 | -9.32% (inactive) | 2% (inactive)
CCCCOC(=O)c1cccc(NC(=O)CC)c1 | 113% (inactive) | 91.1% (inactive) | 89.6% (inactive) | 1.34% (inactive) | 88.3 | 89.6 | 5.71% (inactive) | 13.4% (inactive)
O=C(O)c1ccc(COc2c(F)c(F)c(F)c(F)c2F)o1 | 78% (inactive) | 106% (inactive) | 92.9% (inactive) | -8.1% (inactive) | 101 | 92.9 | 0.14% (inactive) | 19.4% (inactive)
COc1ccc(C2C3=C(CCCC3=O)Nc3nc(SCc4ccccc4)nn32)cc1OC (stereo unspecified) | 101% (inactive) | 121% (inactive) | 74.9% (inactive) | -21% (inactive) | 96 | 74.9 | -4.46% (inactive) | 0.36% (inactive)
Cc1nc(CNS(=O)(=O)c2cccc(F)c2)cs1 | 64% (inactive) | 93.3% (inactive) | 91.4% (inactive) | 1.23% (inactive) | 90.1 | 91.4 | -1.95% (inactive) | 12.1% (inactive)
CC1(C)C(c2cccs2)=[N+]([O-])C2(CCCCC/C2=N\O)N1O (stereo unspecified) | 99% (inactive) | 101% (inactive) | 110% (inactive) | 18.4% (inactive) | 91.8 | 110 | -7.95% (inactive) | -1.27% (inactive)
CCOc1ccc2[nH]c(O)c(NC(C)=O)c2c1 | 95% (inactive) | 100% (inactive) | 94.8% (inactive) | 0.61% (inactive) | 94.1 | 94.8 | -4.86% (inactive) | 0.91% (inactive)
CCCCNc1cc(C(=O)O)cc(S(N)(=O)=O)c1Oc1ccccc1 | 121% (inactive) | 87% (inactive) | 114% (inactive) | 23.6% (inactive) | 90.5 | 114 | -1.56% (inactive) | 7.17% (inactive)
